Data reported in ChEMBL document CHEMBL1151702, “Using an aryl phenanthroimidazole moiety as a conjugated flexible intercalator to improve the hybridization efficiency of a triplex-forming oligonucleotide” (Bioorg Med Chem, 2008).

Legend:
Type in all cases: nucleic-acid assay
Nucleic Acid [1] = experiment: Binding affinity to synthetic double stranded DNA D1 at 1.5 uM at pH 7.2 by thermal denaturation study
Outline: (§1)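 Parallel triplex melting: target duplex assembled from strands at 1.0 µM each, TFO third strand added at 1.5 µM. Buffer 20 mM sodium cacodylate, 100 mM NaCl, 10 mM MgCl₂, at the pH of the line. Samples heated to 80 °C for 5 min, cooled to 5 °C and held 30 min. Absorbance read at 260 nm while heating at 1.0 °C/min; Tm taken as the first-derivative maximum.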

Nucleic Acid [2] = experiment: Binding affinity to synthetic oligonucleotide ON19 at 1.0 uM at pH 6.0 by thermal denaturation study
Outline: (§2)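 Duplex melting: complementary strands at 1.0 µM each in 20 mM sodium cacodylate, 100 mM NaCl, 10 mM MgCl₂, at the pH of the line. Annealed at 80 °C for 5 min, then cooled to 5 °C and held 30 min. UV absorbance read at 260 nm with heating at 1.0 °C/min; Tm is the maximum of the first-derivative curve.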

Nucleic Acid [3] = experiment: Binding affinity to synthetic oligonucleotide ON19 at 1.0 uM at pH 7.2 by thermal denaturation study; outline: as §2
Nucleic Acid [4] = experiment: Binding affinity to synthetic oligonucleotide ON20 at 1.0 uM at pH 7.0 by thermal denaturation study
Outline: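 DNA/RNA antiparallel duplex: each strand at 1.0 µM in 10 mM sodium phosphate, 140 mM NaCl, 1 mM EDTA, pH 7.0. Heated to 80 °C for 5 min, cooled to 5 °C and held 30 min. Absorbance followed at 260 nm during a 1.0 °C/min temperature ramp; Tm is the first-derivative maximum.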

Nucleic Acid [5] = experiment: Binding affinity to synthetic double stranded DNA D1 at 1.5 uM at pH 6.0 by thermal denaturation study; outline: as §1
Nucleic Acid [6] = experiment: Binding affinity to synthetic oligonucleotide ON18 at 1.0 uM at pH 6.0 by thermal denaturation study; outline: as §2

Tm (Nucleic Acid [1]) | Tm (Nucleic Acid [2]) | Tm (Nucleic Acid [3]) | Tm (Nucleic Acid [4]) | Tm (Nucleic Acid [5]) | Tm (Nucleic Acid [6]) | SMILES
21.5 °C | 44.5 °C | – | – | 39.5 °C | 30 °C | Cc1cn([C@H]2C[C@H](OP(=O)(O)OC[C@H]3O[C@@H](n4cc(C)c(=O)[nH]c4=O)C[C@@H]3OP(=O)(O)OC[C@H]3O[C@@H](n4cc(C)c(=O)[nH]c4=O)C[C@@H]3O[PH](O)(O)OC[C@H]3O[C@@H](n4cc(C)c(=O)[nH]c4=O)C[C@@H]3OP(=O)(O)OC[C@H]3O[C@@H](n4cc(C)c(=O)[nH]c4=O)C[C@@H]3OP(=O)(O)OC[C@H]3O[C@@H](n4cc(C)c(=O)[nH]c4=O)C[C@@H]3O)[C@@H](COC[C@@H](COCc3ccc(C#Cc4ccc5ccc6cccc7ccc4c5c67)cc3)OP(=O)(O)O[C@H]3C[C@H](n4ccc(N)nc4=O)O[C@@H]3COP(=O)(O)O[C@H]3C[C@H](n4cc(C)c(=O)[nH]c4=O)O[C@@H]3COP(=O)(O)O[C@H]3C[C@H](n4cc(C)c(=O)[nH]c4=O)O[C@@H]3COP(=O)(O)O[C@H]3C[C@H](n4cc(C)c(=O)[nH]c4=O)O[C@@H]3COP(=O)(O)O[C@H]3C[C@H](n4ccc(N)nc4=O)O[C@@H]3COP(=O)(O)O[C@H]3C[C@H](n4ccc(N)nc4=O)O[C@@H]3COP(=O)(O)O[C@H]3C[C@H](n4ccc(N)nc4=O)O[C@@H]3COP(=O)(O)O[C@H]3C[C@H](n4ccc(N)nc4=O)O[C@@H]3CO)O2)c(=O)[nH]c1=O
20.5 °C | 53 °C | 52 °C | – | 44.5 °C | 36 °C | Cc1cn([C@H]2C[C@H](OP(=O)(O)OC[C@H]3O[C@@H](n4cc(C)c(=O)[nH]c4=O)C[C@@H]3OP(=O)(O)OC[C@H]3O[C@@H](n4cc(C)c(=O)[nH]c4=O)C[C@@H]3OP(=O)(O)OC[C@H]3O[C@@H](n4ccc(N)nc4=O)C[C@@H]3OP(=O)(O)OC[C@H]3O[C@@H](n4cc(C)c(=O)[nH]c4=O)C[C@@H]3OP(=O)(O)OC[C@H]3O[C@@H](n4cc(C)c(=O)[nH]c4=O)C[C@@H]3OP(=O)(O)OC[C@H]3O[C@@H](n4cc(C)c(=O)[nH]c4=O)C[C@@H]3O[PH](O)(O)OC[C@H]3O[C@@H](n4cc(C)c(=O)[nH]c4=O)C[C@@H]3OP(=O)(O)OC[C@H]3O[C@@H](n4cc(C)c(=O)[nH]c4=O)C[C@@H]3OP(=O)(O)OC[C@H]3O[C@@H](n4cc(C)c(=O)[nH]c4=O)C[C@@H]3O)[C@@H](COP(=O)(O)O[C@H]3C[C@H](n4ccc(N)nc4=O)O[C@@H]3COP(=O)(O)O[C@H]3C[C@H](n4ccc(N)nc4=O)O[C@@H]3COP(=O)(O)O[C@H]3C[C@H](n4ccc(N)nc4=O)O[C@@H]3COP(=O)(O)O[C@H]3C[C@H](n4ccc(N)nc4=O)O[C@@H]3COP(=O)(O)O[C@H](CO)COCc3ccc(C#Cc4ccc5ccc6cccc7ccc4c5c67)cc3)O2)c(=O)[nH]c1=O

Further lines, the compound ahead of its results:

SMILES | Tm (Nucleic Acid [1]) | Tm (Nucleic Acid [2]) | Tm (Nucleic Acid [3]) | Tm (Nucleic Acid [4]) | Tm (Nucleic Acid [5]) | Tm (Nucleic Acid [6])
Cc1cn([C@H]2C[C@H](OP(=O)(O)OC[C@H]3O[C@@H](n4cc(C)c(=O)[nH]c4=O)C[C@@H]3OP(=O)(O)OC[C@H]3O[C@@H](n4cc(C)c(=O)[nH]c4=O)C[C@@H]3O[PH](O)(O)OC[C@H]3O[C@@H](n4cc(C)c(=O)[nH]c4=O)C[C@@H]3OP(=O)(O)OC[C@H]3O[C@@H](n4cc(C)c(=O)[nH]c4=O)C[C@@H]3OP(=O)(O)OC[C@H]3O[C@@H](n4cc(C)c(=O)[nH]c4=O)C[C@@H]3O)[C@@H](COC[C@@H](CCOc3ccc(-c4nc5c6ccccc6c6ccccc6c5[nH]4)cc3)OP(=O)(O)O[C@H]3C[C@H](n4ccc(N)nc4=O)O[C@@H]3COP(=O)(O)O[C@H]3C[C@H](n4cc(C)c(=O)[nH]c4=O)O[C@@H]3COP(=O)(O)O[C@H]3C[C@H](n4cc(C)c(=O)[nH]c4=O)O[C@@H]3COP(=O)(O)O[C@H]3C[C@H](n4cc(C)c(=O)[nH]c4=O)O[C@@H]3COP(=O)(O)O[C@H]3C[C@H](n4ccc(N)nc4=O)O[C@@H]3COP(=O)(O)O[C@H]3C[C@H](n4ccc(N)nc4=O)O[C@@H]3COP(=O)(O)O[C@H]3C[C@H](n4ccc(N)nc4=O)O[C@@H]3COP(=O)(O)O[C@H]3C[C@H](n4ccc(N)nc4=O)O[C@@H]3CO)O2)c(=O)[nH]c1=O | 25 °C | 51 °C | 50.5 °C | 51 °C | 43.5 °C | 34.5 °C
Cc1cn([C@H]2C[C@H](OP(=O)(O)OC[C@H]3O[C@@H](n4cc(C)c(=O)[nH]c4=O)C[C@@H]3OP(=O)(O)OC[C@H]3O[C@@H](n4cc(C)c(=O)[nH]c4=O)C[C@@H]3O[PH](O)(O)OC[C@H]3O[C@@H](n4cc(C)c(=O)[nH]c4=O)C[C@@H]3OP(=O)(O)OC[C@H]3O[C@@H](n4cc(C)c(=O)[nH]c4=O)C[C@@H]3OP(=O)(O)OC[C@H]3O[C@@H](n4cc(C)c(=O)[nH]c4=O)C[C@@H]3O)[C@@H](COC[C@@H](CCOc3ccc(-c4ncc[nH]4)c4ccccc34)OP(=O)(O)O[C@H]3C[C@H](n4ccc(N)nc4=O)O[C@@H]3COP(=O)(O)O[C@H]3C[C@H](n4cc(C)c(=O)[nH]c4=O)O[C@@H]3COP(=O)(O)O[C@H]3C[C@H](n4cc(C)c(=O)[nH]c4=O)O[C@@H]3COP(=O)(O)O[C@H]3C[C@H](n4cc(C)c(=O)[nH]c4=O)O[C@@H]3COP(=O)(O)O[C@H]3C[C@H](n4ccc(N)nc4=O)O[C@@H]3COP(=O)(O)O[C@H]3C[C@H](n4ccc(N)nc4=O)O[C@@H]3COP(=O)(O)O[C@H]3C[C@H](n4ccc(N)nc4=O)O[C@@H]3COP(=O)(O)O[C@H]3C[C@H](n4ccc(N)nc4=O)O[C@@H]3CO)O2)c(=O)[nH]c1=O | – | – | – | – | 13.5 °C | –
Cc1cn([C@H]2C[C@H](OP(=O)(O)OC[C@H]3O[C@@H](n4ccc(N)nc4=O)C[C@@H]3OP(=O)(O)OC[C@H]3O[C@@H](n4cc(C)c(=O)[nH]c4=O)C[C@@H]3OP(=O)(O)O[C@@H](COCc3ccc(C#Cc4ccc5ccc6cccc7ccc4c5c67)cc3)COC[C@H]3O[C@@H](n4cc(C)c(=O)[nH]c4=O)C[C@@H]3OP(=O)(O)OC[C@H]3O[C@@H](n4cc(C)c(=O)[nH]c4=O)C[C@@H]3O[PH](O)(O)OC[C@H]3O[C@@H](n4cc(C)c(=O)[nH]c4=O)C[C@@H]3OP(=O)(O)OC[C@H]3O[C@@H](n4cc(C)c(=O)[nH]c4=O)C[C@@H]3OP(=O)(O)OC[C@H]3O[C@@H](n4cc(C)c(=O)[nH]c4=O)C[C@@H]3O)[C@@H](COC[C@H](COCc3ccc(C#Cc4ccc5ccc6cccc7ccc4c5c67)cc3)OP(=O)(O)O[C@H]3C[C@H](n4cc(C)c(=O)[nH]c4=O)O[C@@H]3COP(=O)(O)O[C@H]3C[C@H](n4cc(C)c(=O)[nH]c4=O)O[C@@H]3COP(=O)(O)O[C@H]3C[C@H](n4ccc(N)nc4=O)O[C@@H]3COP(=O)(O)O[C@H]3C[C@H](n4ccc(N)nc4=O)O[C@@H]3COP(=O)(O)O[C@H]3C[C@H](n4ccc(N)nc4=O)O[C@@H]3COP(=O)(O)O[C@H]3C[C@H](n4ccc(N)nc4=O)O[C@@H]3CO)O2)c(=O)[nH]c1=O | 43 °C | 41 °C | 38 °C | – | 56.5 °C | 38 °C
